Reference: the M2OR odorant receptor database

Biological target: T1, OR51L1 (Homo sapiens) (UniProt Q8NGJ5)
T1 sequence (whole entry): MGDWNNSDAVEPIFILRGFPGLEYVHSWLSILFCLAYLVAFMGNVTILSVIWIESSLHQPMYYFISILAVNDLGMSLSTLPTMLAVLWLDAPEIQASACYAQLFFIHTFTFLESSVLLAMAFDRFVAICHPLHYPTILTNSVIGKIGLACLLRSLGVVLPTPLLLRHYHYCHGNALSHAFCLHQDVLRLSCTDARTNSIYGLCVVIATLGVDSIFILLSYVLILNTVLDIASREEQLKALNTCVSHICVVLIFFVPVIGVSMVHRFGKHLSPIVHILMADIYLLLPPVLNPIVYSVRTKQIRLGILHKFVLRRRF
Settings: stereoisomer not certain
How it was run: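 Each entry records the cell line, G-protein, co-transfected protein and tags used. Methods varied with the source, often transient luciferase assays in mammalian cell lines. A receptor–molecule pair is called responsive (active) if the original authors judged its signal statistically different from baseline and non-responsive (inactive) otherwise.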

Odorant receptor agonist call, inactive:
CCCCCCC(=O)[O-].[H+]
CCCCCO
O=C1CCOc2ccccc21
C=C(C)C1CCC(C)C(=O)C1 (stereo not given)
CCCCCCCC(C)=O
CCC(C(=O)O)c1ccccc1 (stereo not given)
CCCCCCCCC(=O)O
CCCCCCC(C)=O
CCCCCC1=C(C)CCC1=O
CCCCCCCCO
CC(C)=CCCC(C)CCO (stereo not given)
CCCCCCCCS
CCCCCCCCCCO
CCCCCC(=O)CC
CCC(=O)C(=O)CC
CCCC(C)=O
O=C(c1ccccc1)c1ccccc1
CC(=O)OCc1ccccc1
CCC(=O)O
O=c1ccc2ccccc2o1
CCCCCCCCCC(=O)[O-].[H+]
CCCCCCCO
CC(C)=CCCC(C)=CCO
CCCCC(=O)O
CCCCOC=O
C=CCOC(=O)CCCCCC
O=C1Cc2ccccc2O1
CC12CCC(CC1=O)C2(C)C (stereo not given)
CCCCCCCC(=O)[O-].[H+]
COc1cc(C(=O)O)ccc1O
